Measured values from ChEMBL document CHEMBL1149737, “Brominated polyacetylenic acids from the marine sponge Xestospongia muta: inhibitors of HIV protease” (J Nat Prod, 1992).
Active and inactive are the calls of the source. The calls are words filed in the database; no cut-off is given here.

Assays:
MOLT-4 = experiment: Cytotoxicity against human MOLT4 cells; type: functional, cell-based
[1] = molecular target: T1, ATP-citrate synthase (Rattus norvegicus) (UniProt P16638); experiment: Inhibition of rat ATP citrate lyase at 100 ug/ml
T1 sequence (whole entry): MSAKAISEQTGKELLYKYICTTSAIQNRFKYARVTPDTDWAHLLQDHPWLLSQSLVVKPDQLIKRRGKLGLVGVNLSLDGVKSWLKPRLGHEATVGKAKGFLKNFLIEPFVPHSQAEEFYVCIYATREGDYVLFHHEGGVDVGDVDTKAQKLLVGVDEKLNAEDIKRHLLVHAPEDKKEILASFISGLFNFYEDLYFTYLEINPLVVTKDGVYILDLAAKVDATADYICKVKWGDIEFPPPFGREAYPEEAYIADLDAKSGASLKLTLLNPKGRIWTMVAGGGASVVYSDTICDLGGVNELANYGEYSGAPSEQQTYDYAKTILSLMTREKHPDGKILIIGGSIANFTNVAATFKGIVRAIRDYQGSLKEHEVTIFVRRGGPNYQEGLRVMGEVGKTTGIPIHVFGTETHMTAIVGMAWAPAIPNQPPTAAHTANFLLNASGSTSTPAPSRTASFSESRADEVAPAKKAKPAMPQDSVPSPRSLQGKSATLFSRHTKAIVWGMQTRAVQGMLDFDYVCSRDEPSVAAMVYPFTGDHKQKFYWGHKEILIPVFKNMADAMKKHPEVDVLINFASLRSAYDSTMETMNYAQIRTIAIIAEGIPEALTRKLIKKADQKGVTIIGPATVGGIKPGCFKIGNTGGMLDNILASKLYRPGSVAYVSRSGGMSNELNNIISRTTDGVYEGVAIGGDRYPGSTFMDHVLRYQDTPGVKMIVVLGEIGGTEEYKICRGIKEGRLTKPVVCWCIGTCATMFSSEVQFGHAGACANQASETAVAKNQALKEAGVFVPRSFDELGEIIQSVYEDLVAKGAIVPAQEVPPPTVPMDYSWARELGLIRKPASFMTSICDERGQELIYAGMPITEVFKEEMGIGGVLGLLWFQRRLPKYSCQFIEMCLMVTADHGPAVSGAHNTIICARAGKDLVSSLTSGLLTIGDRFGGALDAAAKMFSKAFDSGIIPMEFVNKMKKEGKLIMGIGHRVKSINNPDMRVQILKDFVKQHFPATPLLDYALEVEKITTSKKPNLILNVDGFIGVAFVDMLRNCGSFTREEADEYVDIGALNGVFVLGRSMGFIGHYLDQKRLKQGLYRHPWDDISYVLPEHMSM

Protease = Protease (Human immunodeficiency virus 1, UniProt Q9YQ12); experiment: Inhibition of HIV1 protease-mediated proteolysis of rabbit muscle lactate dehydrogenase by spectrophotometry; type: single protein
Outline: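 Purified HIV-1 protease (0.8 µg) with rabbit muscle LDH (0.5–2 mg/ml) in 80 mM Na acetate pH 4.7, 1 mM EDTA, 1 mM DTT, 0.2 M NaCl, 37°, 10–60 min. Aliquots were diluted into 0.1 M K phosphate pH 7.0, 30 min RT. Residual LDH was read as NADH loss at 340 nm (7.6 mM pyruvate, 0.2 mM NADH, 37°) from initial slopes. Controls lacked protease.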

Sus scrofa = species: Sus scrofa; experiment: Inhibition of pig malic dehydrogenase at 100 ug/ml

Sequence of Protease (Q9YQ12 whole entry): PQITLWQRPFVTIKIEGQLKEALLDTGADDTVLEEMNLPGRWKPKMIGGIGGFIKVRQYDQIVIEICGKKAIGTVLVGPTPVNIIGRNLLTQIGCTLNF

SMILES	Activity [1]	IC50 (Protease)	Activity (Sus scrofa)	Activity (MOLT-4)
COC(=O)CCCC#CC#C/C=C/CCCCCC/C=C/Br	inactive	10 µM	inactive	Active
O=C(O)CCCC#CC#C/C=C/CC/C=C/C#C/C=C/Br	inactive	6 µM	inactive	Active
O=C(O)CCCC#C/C=C/CCCC/C=C/C#C/C=C/Br	inactive	10 µM	inactive	Active

More lines, main results first:

Activity [1]	IC50 (Protease)	Activity (Sus scrofa)	SMILES	Activity (MOLT-4)
inactive	7 µM	inactive	O=C(O)CCCC#CC#C/C=C/CCCC/C=C/C#CBr	Active
inactive	8 µM	inactive	O=C(O)CCCC#CC#C/C=C/CCCCC#C/C=C/Br	Active
inactive	12 µM	inactive	O=C(O)CCCC#CC#C/C=C/CCCCCC/C=C/Br	Active
